Measured values taken from ChEMBL document CHEMBL1157638, “Fluorescent epigenetic small molecule induces expression of the tumor suppressor ras-association domain family 1A and inhibits human prostate xenograft” (J Med Chem, 2010).
Calls of active or inactive are those of the source. No cut-off for these calls is given here.

Legend:
COLO 205 = assay: Growth inhibition of human COLO205 cells assessed as cell growth at 100 nM relative to untreated control; assay type: functional; conditions: read-out: Activity
How it was run: (§1)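 Run externally at the National Cancer Institute as a 59-cell-line panel screen, with concentrations up to 100 μM. Growth was scored relative to control, where negative growth or total cell kill was possible. Data are in the Supporting Information.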

Malme-3M = assay: Growth inhibition of human MALME-3M cells assessed as cell growth at 100 nM relative to untreated control; assay type: functional; conditions: read-out: Activity
HL-60(TB) = assay: Growth inhibition of human HL-60(TB) cells assessed as cell growth at 1 uM relative to untreated control; assay type: functional; conditions: read-out: Activity
HOP-92 = assay: Growth inhibition of human HOP92 cells assessed as cell growth at 1 uM relative to untreated control; assay type: functional; conditions: read-out: Activity; how it was run: as §1
NCI-H23 [1] = assay: Growth inhibition of human NCI-H23 cells assessed as cell growth at 1 uM relative to untreated control; assay type: functional; conditions: read-out: Activity
HCT-116 = assay: Growth inhibition of human HCT116 cells assessed as cell growth at 1 uM relative to untreated control; assay type: functional; conditions: read-out: Activity; how it was run: as §1
HCT-15 [2] = assay: Growth inhibition of human HCT15 cells assessed as cell growth at 1 uM relative to untreated control; assay type: functional; conditions: read-out: Activity; how it was run: as §1
NCI-H322M = assay: Growth inhibition of human NCI-H322M cells assessed as cell growth at 1 nM relative to untreated control; assay type: functional; conditions: read-out: Activity
HT-29 [3] = assay: Growth inhibition of human HT-29 cells assessed as cell growth at 1 nM relative to untreated control; assay type: functional; conditions: read-out: Activity
SF-268 = assay: Growth inhibition of human SF268 cells assessed as cell growth at 1 nM relative to untreated control; assay type: functional; conditions: read-out: Activity
SK-MEL-28 = assay: Growth inhibition of human SK-MEL-28 cells assessed as cell growth at 1 nM relative to untreated control; assay type: functional; conditions: read-out: Activity
MDA-MB-435 = assay: Growth inhibition of human MDA-MB-435 cells assessed as cell growth at 1 uM relative to untreated control; assay type: functional; conditions: read-out: Activity
OVCAR-4 [4] = assay: Growth inhibition of human OVCAR4 cells assessed as cell growth at 1 uM relative to untreated control; assay type: functional; conditions: read-out: Activity
OVCAR-3 [5] = assay: Growth inhibition of human OVCAR-3 cells assessed as cell growth at 1 nM relative to untreated control; assay type: functional; conditions: read-out: Activity
UO-31 [6] = assay: Growth inhibition of human UO31 cells assessed as cell growth at 1 nM relative to untreated control; assay type: functional; conditions: read-out: Activity
DU-145 = assay: Growth inhibition of human DU145 cells assessed as cell growth at 1 nM relative to untreated control; assay type: functional; conditions: read-out: Activity; how it was run: as §1
MCF7 = assay: Growth inhibition of human MCF7 cells assessed as cell growth at 1 nM relative to untreated control; assay type: functional; conditions: read-out: Activity
MOLT-4 = assay: Growth inhibition of human MOLT4 cells assessed as cell growth at 10 nM relative to untreated control; assay type: functional; conditions: read-out: Activity
HOP-62 = assay: Growth inhibition of human HOP62 cells assessed as cell growth at 10 nM relative to untreated control; assay type: functional; conditions: read-out: Activity; how it was run: as §1
A498 = assay: Growth inhibition of human A498 cells assessed as cell growth at 1 uM relative to untreated control; assay type: functional; conditions: read-out: Activity
CAKI-1 = assay: Growth inhibition of human Caki1 cells assessed as cell growth at 1 uM relative to untreated control; assay type: functional; conditions: read-out: Activity; how it was run: as §1
T47D = assay: Growth inhibition of human T47D cells assessed as cell growth at 1 uM relative to untreated control; assay type: functional; conditions: read-out: Activity
HCT-15 [7] = assay: Growth inhibition of human HCT15 cells assessed as cell growth at 10 uM relative to untreated control; assay type: functional; conditions: read-out: Activity; how it was run: as §1
SK-MEL-2 = assay: Growth inhibition of human SK-MEL-2 cells assessed as cell growth at 10 uM relative to untreated control; assay type: functional; conditions: read-out: Activity
OVCAR-4 [8] = assay: Growth inhibition of human OVCAR4 cells assessed as cell growth at 10 uM relative to untreated control; assay type: functional; conditions: read-out: Activity
SK-OV-3 = assay: Growth inhibition of human SKOV3 cells assessed as cell growth at 10 uM relative to untreated control; assay type: functional; conditions: read-out: Activity
MDA-MB-231 = assay: Growth inhibition of human MDA-MB-231 cells assessed as cell growth at 10 uM relative to untreated control; assay type: functional; conditions: read-out: Activity
[9] = Growth inhibition of human Hs 578T cells assessed as cell growth at 10 uM relative to untreated control; assay type: functional; conditions: read-out: Activity
BT-549 = assay: Growth inhibition of human BT549 cells assessed as cell growth at 10 uM relative to untreated control; assay type: functional; conditions: read-out: Activity
NCI-H23 [10] = assay: Growth inhibition of human NCI-H23 cells; assay type: functional
HT-29 [11] = assay: Growth inhibition of human HT-29 cells; assay type: functional
PC-3 [12] = assay: Cytostatic against human PC3 cells up to 30 uM after 24 hrs by trypan blue exclusion method; assay type: functional, cell-based
How it was run: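 PC-3 cells were seeded in triplicate at 1.5 × 10⁴ cells/well and grown in phenol red-free IMEM with 10% FBS at 37 °C, 5% CO₂. After 24 h they were treated with DMSO or 1, 5, 15, 30 or 60 μM compound for 24 h. Cells were then trypsinized, and live and dead cells were counted by 0.4% trypan blue exclusion on a hemocytometer. Values are mean ± SEM of three independent observations.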

PC-3 [13] = assay: Increase in RASSF1A gene expression in human PC3 cells at 5 uM after 3 days hrs by RT-PCR; assay type: functional, cell-based
How it was run: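 PC-3 cells incubated 3 days with compound, then RNA extracted with TRIzol. 500 ng total RNA reverse-transcribed with random hexamers. RASSF1A amplified with previously described primers and conditions. Products run on 1.5% agarose and stained with ethidium bromide. Bands quantified by densitometry against untreated cells, with RASSF1A re-expression from the reference alkaloid set to 100%.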

[14] = Growth inhibition of human […] cells assessed as cell growth at 1 nM relative to untreated control; assay type: functional; conditions: read-out: Activity
A549 = assay: Growth inhibition of human A549 cells assessed as cell growth at 1 nM relative to untreated control; assay type: functional; conditions: read-out: Activity
EKVX = assay: Growth inhibition of human EKVX cells assessed as cell growth at 1 nM relative to untreated control; assay type: functional; conditions: read-out: Activity; how it was run: as §1
SF-539 = assay: Growth inhibition of human SF539 cells assessed as cell growth at 10 nM relative to untreated control; assay type: functional; conditions: read-out: Activity
SK-MEL-5 = assay: Growth inhibition of human SK-MEL-5 cells assessed as cell growth at 10 nM relative to untreated control; assay type: functional; conditions: read-out: Activity
OVCAR-3 [15] = assay: Growth inhibition of human OVCAR-3 cells assessed as cell growth at 10 nM relative to untreated control; assay type: functional; conditions: read-out: Activity
OVCAR-5 = assay: Growth inhibition of human OVCAR5 cells assessed as cell growth at 10 nM relative to untreated control; assay type: functional; conditions: read-out: Activity
OVCAR-8 = assay: Growth inhibition of human OVCAR8 cells assessed as cell growth at 10 nM relative to untreated control; assay type: functional; conditions: read-out: Activity
786-0 = assay: Growth inhibition of human 786-0 cells assessed as cell growth at 10 nM relative to untreated control; assay type: functional; conditions: read-out: Activity
UO-31 [16] = assay: Growth inhibition of human UO31 cells assessed as cell growth at 10 nM relative to untreated control; assay type: functional; conditions: read-out: Activity
[17] = read-out: LC50 (the source's name)

COc1ccc2c(c1)[nH]c1c(C)c(OS(=O)(=O)c3cccc4c(N(C)C)cccc34)ccc12
growth at 0.1 µM (COLO 205): 95%
growth at 0.1 µM (Malme-3M): 85%
growth at 1 µM (HL-60(TB)): -9%
growth at 1 µM (HOP-92): 49%
growth at 1 µM (NCI-H23 [1]): 30%
growth at 1 µM (HCT-116): 25%
growth at 1 µM (HCT-15 [2]): 25%
growth at 0.001 µM (NCI-H322M): 98%
growth at 0.001 µM (HT-29 [3]): 98%
growth at 0.001 µM (SF-268): 102%
growth at 0.001 µM (SK-MEL-28): 99%
growth at 1 µM (MDA-MB-435): -5%
growth at 1 µM (OVCAR-4 [4]): 44%
growth at 0.001 µM (OVCAR-3 [5]): 100%
growth at 0.001 µM (UO-31 [6]): 94%
growth at 0.001 µM (DU-145): 113%
growth at 0.001 µM (MCF7): 95%
growth at 0.01 µM (MOLT-4): 97%
growth at 0.01 µM (HOP-62): 111%
growth at 1 µM (A498): 15%
growth at 1 µM (CAKI-1): 69%
growth at 1 µM (T47D): 15%
growth at 10 µM (HCT-15 [7]): 19%
growth at 10 µM (SK-MEL-2): 18%
growth at 10 µM (OVCAR-4 [8]): 30%
growth at 10 µM (SK-OV-3): 34%
growth at 10 µM (MDA-MB-231): 40%
growth at 10 µM [9]: -1%
growth at 10 µM (BT-549): 13%
GI50 (NCI-H23 [10]): 4.08 µM
TGI (NCI-H23 [10]): > 100 µM
CC50 (NCI-H23 [10]; [17]): > 100 µM
GI50 (HT-29 [11]): 3.71 µM
TGI (HT-29 [11]): > 100 µM
CC50 (HT-29 [11]; [17]): > 100 µM
Activity (PC-3 [12]): Active
Activity (PC-3 [13]): Active
growth at 0.001 µM [14]: 99%
growth at 0.001 µM (A549): 101%
growth at 0.001 µM (EKVX): 99%
growth at 0.01 µM (SF-539): 95%
growth at 0.01 µM (SK-MEL-5): 86%
growth at 0.01 µM (OVCAR-3 [15]): 100%
growth at 0.01 µM (OVCAR-5): 106%
growth at 0.01 µM (OVCAR-8): 103%
growth at 0.01 µM (786-0): 103%
growth at 0.01 µM (UO-31 [16]): 92%
